Calls of active or inactive are those of the source. The rule behind the calls is not given here.

Drawing on ChEMBL document CHEMBL3997769, “Discovery and preclinical evaluation of 7-benzyl-N-(substituted)-pyrrolo[3,2-d]pyrimidin-4-amines as single agents with microtubule targeting effects along with triple-acting angiokinase inhibition as antitumor agents” (Bioorg Med Chem, 2017), this text covers Activity and MTD for 1 compound.

Series [1] concerns 4T1. The experiment in a line: Antitumor activity against luciferase/GFP-tagged mouse 4T1 cells implanted in Balb/CJ mouse assessed as reduction in primary tumor growth at 1 mg/kg, ip administered once in a week. The format is functional, organism-based.
Series [2] relates to Mus musculus. The experiment in a line: Toxicity in Balb/cJ mouse implanted with luciferase/GFP-tagged mouse 4T1 cells assessed as body weight gain at 1 mg/kg, ip administered once weekly measured at day 40 post dose. In kind it is organism-based. To be noted: in vivo.
The subject of series [3] is 4T1. Put plainly: Antitumor activity against luciferase/GFP-tagged mouse 4T1 cells implanted in Balb/cJ mouse assessed as reduction in lung metastasis at 1 mg/kg, ip administered once weekly by fluorescence microscopic method. In kind it is functional, organism-based. In outline:
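Orthotopic 4T1-Luc2-GFP allograft in the mammary fat pad of female BALB/cJ mice; IP treatment in 5% Pharmasolve/5% Solutol HS in saline began one week after implantation. At study end, lungs were excised from mice euthanized under isoflurane and imaged with a GFP-filter fluorescence dissecting microscope; GFP-positive metastases per lung counted. n = 9-10.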

Series [4] is described as follows: Toxicity in Balb/cJ mouse assessed as body weight loss administered once weekly measured every 2 days during compound dosing. Conditions: in vivo. The procedure, abridged: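 Female BALB/cJ mice, 8 weeks old, carrying orthotopic 4T1-Luc2-GFP allografts (7,500 cells in mammary fat pad #4). IP dosing at 1 mg/kg once weekly began one week after implantation, in 5% Pharmasolve/5% Solutol HS in normal saline. Body weight was reported as percent change at day 40 from starting weight, vs untreated controls, n = 9–10, by one-way ANOVA.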

In the case of `COc1cccc2c1C(=O)c1c(O)c3c(c(O)c1C2=O)C[C@@](O)(C(=O)CO)C[C@@H]3O[C@H]1C[C@H](N)[C@H](O)[C@H](C)O1` [DOXORUBICIN], in series [1], the result was inactive. Besides, the Activity entry in series [2] is reported as “Toxic”. The result in series [3] was Active. The MTD at 48 h in series [4] came out at 1 mg/kg.
